Assay results taken from publication PMC9126795 (eBioMedicine, 2022).
Like-named read-outs stand apart in the source and are kept apart here.

Experiments:
[1] = type: in vivo, human
Method in brief: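 Cirrhosis patients (3 per dose level) received a single 4 h IV infusion on Day −7 before the first cycle. Cmax, Tmax, t1/2 and AUC were derived by non-compartmental analysis, with the last concentration extrapolated assuming constant elimination.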

[2] = system: patients with HCV and HBV liver cirrhosis; assay: Ishak; type: in vivo, human
Method in brief: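 Liver biopsies were taken at screening (baseline) and within 2 weeks of the final dose of 280 mg/m²/4 h IV twice weekly for 12 weeks. Three independent pathologists scored slides blinded, using Knodell scoring and Ishak-modified HAI for necroinflammation and fibrosis stage. Thirteen of 15 patients were evaluable; one was excluded for poor sample quality and one discontinued.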

[3] = system: patients with HCV and HBV liver cirrhosis; assay: Child-Pugh; type: in vivo, human; conditions: 12 weeks after PRI-724 administration
Method in brief: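 Patients with HCV- or HBV-induced cirrhosis (Child–Pugh A or B) received the test compound at 280 mg/m² by 4 h IV infusion twice weekly for 12 weeks. Child–Pugh class and score were assessed at baseline and 12 weeks post-treatment. Fourteen patients were analysed, with one who discontinued excluded.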

[4] = system: patients with HCV and HBV liver cirrhosis; assay: Liver stiffness measure; type: in vivo, human; conditions: 12 weeks
Method in brief: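 Liver stiffness was measured by FibroScan at baseline and 12 weeks post-treatment in cirrhosis patients. Dosing was 280 mg/m² test compound by 4 h IV infusion twice weekly for 12 weeks. Thirteen patients were analysed, and the change relative to baseline was computed, including the ≥10% decrease subset among Child–Pugh B patients.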

[5] = system: patients with HCV and HBV liver cirrhosis; assay: Collagen proportionate area; type: in vivo, human; conditions: baseline vs 12 weeks after PRI-724 administration, 280 mg/m^2/4 h
[6] = system: patients with HCV and HBV liver cirrhosis; assay: Serum fibrosis markers; type: in vivo, human; conditions: before vs 12 weeks after PRI-724 administration
Method in brief: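 As an exploratory endpoint, serum hyaluronic acid and type IV collagen type S were measured before and 12 weeks after a course of 280 mg/m² test compound (4 h IV infusion, twice weekly, 12 weeks). Subjects were patients with HCV/HBV cirrhosis, and mean levels were compared.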

[7] = system: patients with HCV and HBV liver cirrhosis; assay: FIB-4 index, post-hoc analysis; type: in vivo, human; conditions: before and after administration
Method in brief: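 This post-hoc analysis covered HCV/HBV cirrhosis patients given 280 mg/m² of the test compound by 4 h IV infusion twice weekly for 12 weeks. FIB-4 index was calculated before and after administration.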

[8] = system: patients with HCV and HBV liver cirrhosis; assay: Serum ALB, PT and TBIL; type: in vivo, human; conditions: 14 patients
[9] = system: murine models of liver fibrosis; conditions: due to hepatic stellate cell inactivation and macrophage migration; cited from earlier work
[10] = 280mg/m^2/4 h, 12 weeks, 13 patients

PRI-724
PRI-724 AUC 0-24h ([1]; 140 mg/m^2/4h, Max): 4660 ng·h/mL
PRI-724 Cmax ([1]; 140 mg/m^2/4h, Max): 1520 ng/mL
PRI-724 Tmax ([1]; 140 mg/m^2/4h, Max): 4 h
PRI-724 AUC 0-24h ([1]; 140 mg/m^2/4h, Mean): 3740 ng·h/mL
PRI-724 Cmax ([1]; 140 mg/m^2/4h, Mean): 1150 ng/mL
PRI-724 AUC 0-24h ([1]; 140 mg/m^2/4h, Median): 3770 ng·h/mL
PRI-724 Cmax ([1]; 140 mg/m^2/4h, Median): 1030 ng/mL
PRI-724 AUC 0-24h ([1]; 140 mg/m^2/4h, Min): 2790 ng·h/mL
PRI-724 Cmax ([1]; 140 mg/m^2/4h, Min): 888 ng/mL
PRI-724 Tmax ([1]; 140 mg/m^2/4h, Min): 1 h
PRI-724 AUC 0-24h ([1]; 280 mg/m^2/4h, Max): 7500 ng·h/mL
PRI-724 Cmax ([1]; 280 mg/m^2/4h, Max): 2590 ng/mL
PRI-724 Tmax ([1]; 280 mg/m^2/4h, Max): 4 h
PRI-724 AUC 0-24h ([1]; 280 mg/m^2/4h, Mean): 5700 ng·h/mL
PRI-724 Cmax ([1]; 280 mg/m^2/4h, Mean): 1710 ng/mL
PRI-724 AUC 0-24h ([1]; 280 mg/m^2/4h, Median): 5960 ng·h/mL
PRI-724 Cmax ([1]; 280 mg/m^2/4h, Median): 1780 ng/mL
PRI-724 AUC 0-24h ([1]; 280 mg/m^2/4h, Min): 2650 ng·h/mL
PRI-724 Cmax ([1]; 280 mg/m^2/4h, Min): 757 ng/mL
PRI-724 Tmax ([1]; 280 mg/m^2/4h, Min): 1 h
PRI-724 AUC 0-24h ([1]; 380 mg/m^2/4h, Max): 16000 ng·h/mL
PRI-724 Cmax ([1]; 380 mg/m^2/4h, Max): 4730 ng/mL
PRI-724 Tmax ([1]; 380 mg/m^2/4h, Max): 4 h
PRI-724 AUC 0-24h ([1]; 380 mg/m^2/4h, Mean): 11800 ng·h/mL
PRI-724 Cmax ([1]; 380 mg/m^2/4h, Mean): 3530 ng/mL
PRI-724 AUC 0-24h ([1]; 380 mg/m^2/4h, Median): 11900 ng·h/mL
PRI-724 Cmax ([1]; 380 mg/m^2/4h, Median): 3540 ng/mL
PRI-724 AUC 0-24h ([1]; 380 mg/m^2/4h, Min): 7940 ng·h/mL
PRI-724 Cmax ([1]; 380 mg/m^2/4h, Min): 2590 ng/mL
PRI-724 Tmax ([1]; 380 mg/m^2/4h, Min): 1 h
Patients with change in Fibrosis score from baseline of 0 [2, 10]: 6
Patients with change in Fibrosis score from baseline of 1 [2, 10]: 3
Patients with change in Fibrosis score from baseline of 2 [2, 10]: 1
Patients with change in Fibrosis score from baseline of -1 [2, 10]: 1
Patients with change in Fibrosis score from baseline of -2 [2, 10]: 2
Patients with change in Necroinflammatory score from baseline of 0 [2, 10]: 5
Patients with change in Necroinflammatory score from baseline of 1 [2, 10]: 2
Patients with change in Necroinflammatory score from baseline of 2 [2, 10]: 2
Patients with change in Necroinflammatory score from baseline of -1 [2, 10]: 2
Patients with change in Necroinflammatory score from baseline of -2 [2, 10]: 2
Mean activity score ([2]; after 12-week PRI-724 administration): No change was observed
Change of CP class in the seven patients with CP class B at baseline [3]: two improved to class A, four remained unchanged, and one worsened
Patients with CP class B whose LSM decreased by ≥10% relative to baseline [4]: four of six patients
Collagen proportionate area of the whole liver tissue [5]: no statistically significant change was observed
Serum M2BPGi, mean level [6]: lower relative to baseline levels but not statistically significant
Serum hyaluronic acid, mean level [6]: no difference in mean levels
Serum procollagen III peptide, mean level [6]: lower relative to baseline levels but not statistically significant
Serum type IV collagen type S, mean level [6]: no difference in mean levels
FIB-4 index [7]: statistically significant decrease
Serum ALB level [8]: improved from baseline at some time after PRI-724 administration
Serum TBIL level [8]: improved from baseline at some time after PRI-724 administration
Anti-fibrotic effect [9]: exhibits anti-fibrotic effects
